Source: ChEMBL document CHEMBL4028856, “Discovery of Small Molecules Targeting the Synergy of Cardiac Transcription Factors GATA4 and NKX2-5” (J Med Chem, 2017)
The source made the active and inactive calls. The rule behind the calls is not given here.

What was measured:
[1] = molecular target: GATA4/NKX2-5 (Mus musculus) (UniProt Q08369+P42582); assay: (§1) Inhibition of mouse GATA4/NKX2-5 transcriptional synergy expressed in African green monkey COS-1 cells measured after 30 hrs by dual luciferase reporter gene assay; assay type: cell-based
Method in brief: (§2)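 COS-1 cells co-transfected (Fugene 6, DNA:reagent 1:3) with p3xNKE-luc, Renilla pRL-TKd238 control, and pMT2-GATA4, pMT2-NKX2-5, both, or empty pMT2; DNA balanced with pMT2. Compounds added 6 h post-transfection in 0.1% DMSO, medium renewed at 24 h, lysis at 30 h. Dual-luciferase read-out, firefly/Renilla normalized to vehicle; duplicate wells.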

[2] = molecular target: GATA4/NKX2-5 (Mus musculus, UniProt P42582+Q08369); assay: as §1; assay type: cell-based; method in brief: as §2
[3] = molecular target: Transcription factor GATA-4 (Mus musculus) (UniProt Q08369); assay: Inhibition of binding of mouse GATA4 to [32P]-double stranded oligonucleotide expressed in African green monkey COS-1 cells at 50 uM preincubated for 10 mins followed by [32P]-double stranded oligonucleotide addition measured after 20 mins by EMSA method; assay type: cell-based
Method in brief: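 Nuclear extracts from COS-1 cells transfected with pMT2-GATA4 or pMT2-NKX2-5 (harvested 48 h) preincubated 10 min with 50 μM compound, then 20 min with 32P-labeled GATA4- or NKX2-5-site probe; native 5% PAGE, phosphorimager quantitation; antibody supershift controls; mean ± SD, n = 3–5.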

[4] = molecular target: T1, GATA4/NKX2-5 (Rattus norvegicus) (UniProt P46152+O35767); assay: Inhibition of GATA4/NKX2-5 interaction in neonatal rat ventricular cardiomyocytes assessed as decrease in endothelin-1 induced mRNA level of BNP at 10 uM preincubated for 1 hr followed by endothelin-1 addition measured after 23 hrs by real-time PCR analysis
Method in brief: (§3)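 Neonatal rat ventricular myocytes (2–4-day-old Sprague-Dawley or Wistar), preplated, seeded on 6-well plates, moved to complete serum-free medium next day and cultured 24 h. Compounds (10–100 μM) added 1 h before 100 nM endothelin-1 or none; ANP and BNP mRNA quantified by RT-PCR at 24 h, normalized to 18S RNA, relative to vehicle; mean ± SD, n = 3–6.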

[5] = molecular target: T1, GATA4/NKX2-5 (Rattus norvegicus); assay: Inhibition of GATA4/NKX2-5 interaction in neonatal rat ventricular cardiomyocytes assessed as decrease in basal mRNA level of BNP at 10 uM after 24 hrs by real-time PCR analysis; method in brief: as §3
[6] = molecular target: T1, GATA4/NKX2-5 (Rattus norvegicus); assay: Inhibition of GATA4/NKX2-5 interaction in neonatal rat ventricular cardiomyocyte hypertrophy model assessed as decrease in mechanical stretching-induced cell surface area at 10 uM after 48 hrs by alpha-actinin/phalloidin/DAPI staining-based fluorescence microscopic method
Method in brief: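 Neonatal rat ventricular myocytes seeded at 10^6/well on collagen I flexible plates, cultured 48 h, then given 10 μM in serum-free medium under equibiaxial cyclic stretch (0.5 Hz, 10–20%) 48 h; nonstretched controls. Fixed, stained α-actinin/phalloidin/DAPI; α-actinin+ cell area (>200 cells/specimen) normalized to untreated nonstretched; three experiments, mean ± SEM.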

[7] = Induction of apoptosis in endothelin-1 induced neonatal rat ventricular cardiomyocytes at 50 uM measured after 24 hrs by TUNEL assay; assay type: cell-based; details: cardiac muscle cell
Method in brief: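 Neonatal rat cardiomyocytes on 8-well chamber slides treated 24 h at 50 μM; apoptotic cells detected by TUNEL with peroxidase in situ kit.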

[8] = molecular target: Epidermal growth factor receptor (Homo sapiens) (UniProt P00533); assay: Inhibition of human EGFR at 30 uM
Method in brief: (§4)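 48-kinase profiling panel; compounds tested at 30 μM in duplicate.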

[9] = molecular target: Vascular endothelial growth factor receptor 2 (Homo sapiens) (UniProt P35968); assay: Inhibition of human VEGFR2 at 30 uM; method in brief: as §4
[10] = molecular target: Glycogen synthase kinase-3 beta (Homo sapiens) (UniProt P49841); assay: Inhibition of human GSK3-beta at 30 uM; method in brief: as §4
[11] = molecular target: Mitogen-activated protein kinase 1 (Homo sapiens) (UniProt P28482); assay: Inhibition of human ERK2 at 30 uM; method in brief: as §4
[12] = molecular target: Rho-associated protein kinase 1 (Homo sapiens) (UniProt Q13464); assay: Inhibition of human ROCK1 at 30 uM; method in brief: as §4
[13] = species: Homo sapiens; assay: Inhibition of human PKA at 30 uM; method in brief: as §4
[14] = Drug metabolism in embryoid body differentiation medium assessed as formation of N-[4-(Ethylamino)phenyl]-5-methyl-3-phenylisoxazole-4-carboxamide at 3 to 5 uM measured after 10 days by HPLC/MS method; assay type: physicochemical; details: 240 h
Method in brief: (§5)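 Mouse embryonic stem cells exposed 5 and 10 days to 3 or 5 μM, with DMSO and EB differentiation medium blanks. Medium extracted with chloroform; cells pelleted, saline-washed twice, sonicated in chloroform. UPLC-ESI(+)-QTOF/MS, BEH C18, 0.1% formic acid water/acetonitrile gradient 7–80% B over 5 min, 0.6 mL/min, 40 °C.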

[15] = Drug metabolism in mouse embryonic stem cells assessed as formation of N-[4-(Ethylamino)phenyl]-5-methyl-3-phenylisoxazole-4-carboxamide at 3 to 5 uM measured after 10 days by HPLC/MS method; assay type: ADME, cell-based; details: embryonic stem cell, 240 h; method in brief: as §5
[16] = Stability of compound in DMSO assessed as formation of N-[4-(Ethylamino)phenyl]-5-methyl-3-phenylisoxazole-4-carboxamide at 3 to 5 uM at room temperature measured after 6 months by HPLC/MS method; assay type: physicochemical; details: 4383 h
[17] = Induction of aggregation of compounds at 100 uM by nephalometric method
[18] = molecular target: Transcription factor GATA-4 (Mus musculus) (UniProt Q08369); assay: Inhibition of mouse GATA4-driven transactivation of luciferase reporter construct containing BNP minimal promoter expressed in African green monkey COS-1 cells after 30 hrs by luminometer; assay type: cell-based
Method in brief: (§6)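 COS-1 cells co-transfected with firefly luciferase driven by BNP minimal or −90 bp BNP promoter, Renilla pRL-TKd238, and pMT2-GATA4 or empty pMT2. Compounds added 6 h post-transfection in 0.1% DMSO, refreshed with medium at 24 h; lysis at 30 h; dual-luciferase, firefly/Renilla normalized to vehicle; triplicate wells.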

[19] = molecular target: Transcription factor GATA-4 (Mus musculus) (UniProt Q08369); assay: Inhibition of mouse GATA4-driven transactivation of luciferase reporter construct containing BNP minimal promoter with tandem GATA-site on -90 bp expressed in African green monkey COS-1 cells after 30 hrs by luminometer; assay type: cell-based; method in brief: as §6
[20] = Induction of necrosis in neonatal rat ventricular cardiomyocytes assessed as release of adenylate kinase at 50 uM measured after 24 hrs by bioluminescence assay; assay type: cell-based; details: cardiac muscle cell
Method in brief: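 Neonatal rat cardiomyocytes treated 24 h at 50 μM; adenylate kinase released into medium measured by ToxiLight bioluminescence on a luminometer; relative to vehicle, mean ± SD, n = 3.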

[21] = molecular target: Parathyroid hormone 2 receptor (Homo sapiens) (UniProt P49190); assay: Agonist activity at human PTH2 receptor expressed in Chem-1 cells assessed as induction of calcium flux at 12.5 uM by fluorescence assay; assay type: functional, cell-based
Method in brief: (§7)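 GPCR profiling panel of cell-based functional assays covering 165 GPCRs; agonist mode tested at 12.5 μM and antagonist mode at 10 μM, in duplicate.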

[22] = molecular target: Hydroxycarboxylic acid receptor 2 (Homo sapiens) (UniProt Q8TDS4); assay: Agonist activity at human GPR109A expressed in Chem-4 cells assessed as induction of calcium flux at 12.5 uM by fluorescence assay; assay type: functional, cell-based; method in brief: as §7

Sequence of Transcription factor GATA-4 (Mus musculus) (Q08369 whole entry): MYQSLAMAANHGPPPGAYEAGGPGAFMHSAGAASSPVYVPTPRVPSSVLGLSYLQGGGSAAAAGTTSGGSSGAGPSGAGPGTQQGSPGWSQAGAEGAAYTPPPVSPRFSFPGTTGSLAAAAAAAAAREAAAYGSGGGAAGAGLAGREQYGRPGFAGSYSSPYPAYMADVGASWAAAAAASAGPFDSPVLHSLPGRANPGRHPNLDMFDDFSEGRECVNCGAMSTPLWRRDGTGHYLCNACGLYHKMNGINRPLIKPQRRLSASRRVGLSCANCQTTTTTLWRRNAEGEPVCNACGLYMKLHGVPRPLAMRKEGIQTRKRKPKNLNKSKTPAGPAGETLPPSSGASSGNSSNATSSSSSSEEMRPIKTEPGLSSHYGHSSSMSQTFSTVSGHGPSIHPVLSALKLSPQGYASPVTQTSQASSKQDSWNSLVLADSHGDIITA
Sequence of Parathyroid hormone 2 receptor (Homo sapiens) (P49190 whole entry): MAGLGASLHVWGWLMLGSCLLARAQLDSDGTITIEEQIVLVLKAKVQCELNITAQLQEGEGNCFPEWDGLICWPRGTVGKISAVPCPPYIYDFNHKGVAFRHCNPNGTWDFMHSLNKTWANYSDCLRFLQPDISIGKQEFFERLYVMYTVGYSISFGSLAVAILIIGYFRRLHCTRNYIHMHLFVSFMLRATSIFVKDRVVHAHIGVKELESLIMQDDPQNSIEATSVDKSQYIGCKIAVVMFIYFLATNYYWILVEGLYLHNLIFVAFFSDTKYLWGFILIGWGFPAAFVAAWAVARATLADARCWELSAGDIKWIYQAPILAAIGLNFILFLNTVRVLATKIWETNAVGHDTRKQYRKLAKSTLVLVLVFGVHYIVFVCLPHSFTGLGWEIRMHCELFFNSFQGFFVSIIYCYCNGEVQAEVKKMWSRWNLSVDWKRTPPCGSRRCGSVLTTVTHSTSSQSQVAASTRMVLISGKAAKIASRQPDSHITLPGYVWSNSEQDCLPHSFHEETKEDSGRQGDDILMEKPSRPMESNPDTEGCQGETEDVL
Sequence of Vascular endothelial growth factor receptor 2 (Homo sapiens) (P35968 whole entry): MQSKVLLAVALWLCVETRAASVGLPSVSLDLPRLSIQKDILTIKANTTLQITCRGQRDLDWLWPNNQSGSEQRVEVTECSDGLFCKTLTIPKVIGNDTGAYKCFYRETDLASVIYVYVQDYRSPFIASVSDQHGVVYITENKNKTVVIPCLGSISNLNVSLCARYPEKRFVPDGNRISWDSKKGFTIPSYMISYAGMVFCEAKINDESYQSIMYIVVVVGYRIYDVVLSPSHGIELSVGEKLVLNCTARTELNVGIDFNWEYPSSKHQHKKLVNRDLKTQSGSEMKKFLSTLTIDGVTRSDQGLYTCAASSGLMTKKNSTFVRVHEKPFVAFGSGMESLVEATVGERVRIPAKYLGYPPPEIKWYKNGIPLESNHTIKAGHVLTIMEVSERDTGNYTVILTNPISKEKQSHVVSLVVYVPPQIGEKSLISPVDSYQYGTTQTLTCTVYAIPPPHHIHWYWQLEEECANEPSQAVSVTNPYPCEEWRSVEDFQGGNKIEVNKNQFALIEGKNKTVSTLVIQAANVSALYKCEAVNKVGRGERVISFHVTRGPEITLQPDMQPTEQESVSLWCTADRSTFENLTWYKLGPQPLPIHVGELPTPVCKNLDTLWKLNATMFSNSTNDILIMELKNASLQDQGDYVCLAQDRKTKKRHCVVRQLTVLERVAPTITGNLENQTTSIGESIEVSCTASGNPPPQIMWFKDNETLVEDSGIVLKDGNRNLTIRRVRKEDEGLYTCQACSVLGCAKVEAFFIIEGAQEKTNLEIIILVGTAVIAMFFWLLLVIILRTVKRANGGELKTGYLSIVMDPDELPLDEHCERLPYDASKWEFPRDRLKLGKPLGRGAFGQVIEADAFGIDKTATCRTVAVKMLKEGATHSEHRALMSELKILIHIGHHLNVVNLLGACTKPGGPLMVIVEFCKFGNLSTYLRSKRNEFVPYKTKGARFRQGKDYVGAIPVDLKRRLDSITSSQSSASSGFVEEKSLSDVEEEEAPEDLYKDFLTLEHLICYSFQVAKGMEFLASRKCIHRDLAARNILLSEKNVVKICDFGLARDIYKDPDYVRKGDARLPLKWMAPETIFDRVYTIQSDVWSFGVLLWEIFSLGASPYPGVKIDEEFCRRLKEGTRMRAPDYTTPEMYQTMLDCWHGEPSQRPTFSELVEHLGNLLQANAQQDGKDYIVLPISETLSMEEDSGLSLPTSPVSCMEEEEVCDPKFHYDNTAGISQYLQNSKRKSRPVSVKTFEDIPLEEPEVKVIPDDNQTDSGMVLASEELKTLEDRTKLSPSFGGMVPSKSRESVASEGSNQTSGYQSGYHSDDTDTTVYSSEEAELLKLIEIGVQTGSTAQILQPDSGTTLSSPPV
Sequence of Glycogen synthase kinase-3 beta (Homo sapiens) (P49841 whole entry, looked up): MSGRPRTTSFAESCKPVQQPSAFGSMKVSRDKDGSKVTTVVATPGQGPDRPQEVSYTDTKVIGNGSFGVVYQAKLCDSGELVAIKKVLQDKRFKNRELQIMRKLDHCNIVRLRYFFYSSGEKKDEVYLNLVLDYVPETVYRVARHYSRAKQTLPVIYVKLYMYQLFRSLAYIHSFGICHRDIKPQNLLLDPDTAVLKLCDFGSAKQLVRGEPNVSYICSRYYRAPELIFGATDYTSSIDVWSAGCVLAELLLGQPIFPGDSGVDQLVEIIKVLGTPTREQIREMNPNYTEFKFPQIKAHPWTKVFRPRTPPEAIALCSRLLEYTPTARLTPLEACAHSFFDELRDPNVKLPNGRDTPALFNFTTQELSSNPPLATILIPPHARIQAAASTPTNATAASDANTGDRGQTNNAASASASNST
Sequence of GATA4/NKX2-5 (Q08369 whole entry): as the sequence (Q08369 whole entry) above
Sequence of GATA4/NKX2-5 (P42582 whole entry): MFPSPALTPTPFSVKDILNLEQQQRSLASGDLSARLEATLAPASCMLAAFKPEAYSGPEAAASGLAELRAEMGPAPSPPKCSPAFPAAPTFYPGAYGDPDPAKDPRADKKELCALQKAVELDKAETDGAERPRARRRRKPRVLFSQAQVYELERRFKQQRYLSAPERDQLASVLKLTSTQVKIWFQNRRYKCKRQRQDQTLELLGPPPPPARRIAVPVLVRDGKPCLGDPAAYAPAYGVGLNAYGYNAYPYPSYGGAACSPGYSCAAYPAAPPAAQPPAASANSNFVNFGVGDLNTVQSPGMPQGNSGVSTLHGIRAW
Sequence of Rho-associated protein kinase 1 (Homo sapiens) (Q13464 2-1354 limits assumed): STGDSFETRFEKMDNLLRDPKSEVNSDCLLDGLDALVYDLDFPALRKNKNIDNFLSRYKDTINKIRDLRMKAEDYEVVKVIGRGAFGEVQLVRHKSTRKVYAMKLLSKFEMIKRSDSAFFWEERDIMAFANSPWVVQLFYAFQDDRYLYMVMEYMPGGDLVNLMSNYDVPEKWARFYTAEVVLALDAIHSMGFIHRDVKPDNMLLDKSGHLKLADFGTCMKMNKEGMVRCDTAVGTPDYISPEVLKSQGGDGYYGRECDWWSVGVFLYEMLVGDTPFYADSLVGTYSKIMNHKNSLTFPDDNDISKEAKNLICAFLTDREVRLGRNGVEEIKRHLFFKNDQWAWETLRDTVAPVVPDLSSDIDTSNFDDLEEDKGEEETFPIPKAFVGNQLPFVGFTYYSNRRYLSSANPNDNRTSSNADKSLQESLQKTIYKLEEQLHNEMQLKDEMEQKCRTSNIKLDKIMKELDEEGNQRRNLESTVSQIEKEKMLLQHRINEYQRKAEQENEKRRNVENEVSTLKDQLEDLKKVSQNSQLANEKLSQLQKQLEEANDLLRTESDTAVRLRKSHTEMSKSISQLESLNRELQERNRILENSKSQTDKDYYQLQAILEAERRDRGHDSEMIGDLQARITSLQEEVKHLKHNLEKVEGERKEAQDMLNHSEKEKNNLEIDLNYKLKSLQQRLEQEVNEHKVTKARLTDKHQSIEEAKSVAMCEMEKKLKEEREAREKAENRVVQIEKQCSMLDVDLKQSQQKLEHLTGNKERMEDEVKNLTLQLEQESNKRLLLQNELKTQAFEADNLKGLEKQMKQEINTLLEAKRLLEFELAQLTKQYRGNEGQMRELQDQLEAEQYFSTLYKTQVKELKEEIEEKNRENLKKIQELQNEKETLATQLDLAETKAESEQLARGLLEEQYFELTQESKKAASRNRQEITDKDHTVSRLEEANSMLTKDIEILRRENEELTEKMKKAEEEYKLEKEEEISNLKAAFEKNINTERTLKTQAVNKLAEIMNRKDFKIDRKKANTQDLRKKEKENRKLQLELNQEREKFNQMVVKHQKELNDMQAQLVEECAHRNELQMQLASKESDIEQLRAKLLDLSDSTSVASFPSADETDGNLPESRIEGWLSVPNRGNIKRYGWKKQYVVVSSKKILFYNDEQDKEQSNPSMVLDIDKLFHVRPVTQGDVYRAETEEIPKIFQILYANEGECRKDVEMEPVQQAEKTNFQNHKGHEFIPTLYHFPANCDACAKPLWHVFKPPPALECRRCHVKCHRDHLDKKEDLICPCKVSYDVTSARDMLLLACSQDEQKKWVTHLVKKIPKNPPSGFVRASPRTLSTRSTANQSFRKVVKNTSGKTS
Sequence of Mitogen-activated protein kinase 1 (Homo sapiens) (P28482 whole entry): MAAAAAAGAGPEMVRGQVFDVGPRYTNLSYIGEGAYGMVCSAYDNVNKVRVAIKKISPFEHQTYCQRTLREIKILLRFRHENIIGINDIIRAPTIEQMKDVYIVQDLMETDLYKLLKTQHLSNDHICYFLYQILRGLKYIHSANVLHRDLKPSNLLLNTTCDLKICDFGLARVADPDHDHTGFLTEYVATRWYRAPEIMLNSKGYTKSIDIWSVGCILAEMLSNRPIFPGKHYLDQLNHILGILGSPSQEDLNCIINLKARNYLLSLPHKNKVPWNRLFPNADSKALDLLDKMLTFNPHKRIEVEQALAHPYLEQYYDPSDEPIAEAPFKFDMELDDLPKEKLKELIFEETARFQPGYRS

What does the source list for `CCN(CC)c1ccc(NC(=O)c2c(-c3ccccc3)noc2C)cc1`?
inhibition [1]: Dose-dependent effect; IC50 [2]: 3 µM; inhibition [3]: inactive; inhibition [4]: 68%; inhibition [5]: 75%; inhibition [6]: Active; Activity [7]: Non-Toxic; inhibition [8]: 54%; inhibition [9]: 64%; inhibition [10]: inactive; inhibition [11]: inactive; inhibition [12]: inactive; inhibition [13]: inactive; Drug metabolism [14]: Metabolite_Detected; Drug metabolism [15]: Metabolite_Detected; Stability [16]: Stable; Activity [17]: Active; inhibition [18]: Active; inhibition [19]: Active; Activity [20]: Non-Toxic; Activity [21]: inactive; Activity [22]: inactive
